{"data": "Measured values of several laboratories", "target": "Receptor tyrosine-protein kinase erbB-4 (ERBB4, Homo sapiens, UniProt Q15303)"}
{"Structure (SMILES)": "Cc1nc(N2CC[C@@H](O)C2)ncc1-c1cc(C(F)(F)F)cc2[nH]ncc12", "assay": "binding, competition with immobilised ligand", "conditions": "1 µM", "endpoint": "remaining binding", "value": "87%"}
{"Structure (SMILES)": "CCCOc1ccc(OC)c(F)c1C(=O)c1ccc(C(=O)N[C@@H]2CNC[C@H]2NC(=O)c2ccc3[nH]ncc3c2)cc1", "assay": "enzyme activity, inhibitor", "conditions": "10 µM", "endpoint": "remaining activity", "value": "92%"}
{"Structure (SMILES)": "Cc1cc(-n2nc(Cc3cc(F)cc(C(F)(F)F)c3)nc2C)ccc1C(N)=O", "assay": "cell-free assay, competition with immobilised ligand", "conditions": "1 µM", "endpoint": "remaining binding", "value": "67%"}
{"Structure (SMILES)": "COc1cc2nccc(Oc3ccc(NC(=O)c4c5n(n(-c6ccc(F)cc6)c4=O)CCCC5)cc3)c2cc1OC", "assay": "enzyme activity, inhibitor", "conditions": "0.1 µM", "endpoint": "inhibition", "value": "-17%"}
{"Structure (SMILES)": "CC/C(=N\\NC(=O)NCc1cccc(O)c1)c1ccc(O)c(C)c1O", "assay": "enzyme activity, inhibitor", "conditions": "0.1 µM", "endpoint": "inhibition", "value": "9.9%"}
{"Structure (SMILES)": "Cc1ccc(C(=O)Nc2ccc(CN3CCN(C)CC3)c(C(F)(F)F)c2)cc1C#Cc1cnc2cccnn12", "assay": "enzyme activity, inhibitor", "conditions": "23.5 nM", "endpoint": "remaining activity", "value": "57%"}
{"Structure (SMILES)": "FC(F)c1nc2ccccc2n1-c1nc(N2CCOCC2)nc(N2CCOCC2)n1", "assay": "enzyme activity, inhibitor", "conditions": "10 µM", "endpoint": "remaining activity", "value": "103%"}
{"Structure (SMILES)": "N#CCCc1ccc2c(c1)-c1[nH]c3ccc([N+](=O)[O-])cc3c1CC(=O)N2", "assay": "cell-free assay", "conditions": "0.5 µM", "endpoint": "remaining signal", "value": "91.8%"}
{"Structure (SMILES)": "CC(C)(O)[C@H]1CC[C@H](Nc2ccc3ncc(-c4cccc(C(F)(F)F)c4)n3n2)CC1", "assay": "enzyme activity, inhibitor", "conditions": "1 µM", "endpoint": "remaining activity", "value": "92.6%"}
{"Structure (SMILES)": "C=CC(=O)Nc1cc(Nc2nccc(Nc3cc(Cl)c(F)cc3C(C)(C)O)n2)c(OC)cc1N1CC[C@@H](N(C)C)C1", "assay": "enzyme activity, inhibitor", "conditions": "1 µM", "endpoint": "inhibition", "value": "88%"}
{"Structure (SMILES)": "Cc1ccc(C(=O)NCc2ccsc2)cc1C#Cc1cn(C(C)C)c2ncnc(N)c12", "assay": "enzyme activity, inhibitor", "conditions": "1 µM", "endpoint": "activity vs control", "value": "52%"}
{"Structure (SMILES)": "Cc1cnc(NC2CCOCC2)nc1-n1cnc(C(=O)NC(CN)c2cc(F)cc(Cl)c2)c1 (stereo not shown)", "assay": "enzyme activity, inhibitor, radiometric", "conditions": "1 µM", "endpoint": "remaining activity", "value": "108%"}
{"Structure (SMILES)": "CN(C(=O)c1ccccc1)c1cc(N(C)c2ccc3c(c2)CCc2ccc(C(=O)NCCN4CCOCC4)cc2C3=O)ccc1F", "assay": "cell-free assay, competition with immobilised ligand", "conditions": "1 µM", "endpoint": "remaining binding", "value": "90%"}
{"Structure (SMILES)": "CC(C)(C)c1nc(-c2cccc(NS(=O)(=O)c3c(F)cccc3F)c2F)c(-c2ccnc(N)n2)s1", "assay": "enzyme activity, inhibitor, radiometric", "conditions": "1 µM", "endpoint": "remaining activity", "value": "91%"}
{"Structure (SMILES)": "Cc1ccc(Nc2nccc(N(C)c3ccc4c(C)n(C)nc4c3)n2)cc1S(N)(=O)=O", "assay": "enzyme activity, inhibitor", "conditions": "10 µM", "endpoint": "inhibition", "value": "36%"}
{"Structure (SMILES)": "CS(=O)(=O)CCNCc1ccc(-c2ccc3ncnc(Nc4ccc(OCc5cccc(F)c5)c(Cl)c4)c3c2)o1", "assay": "cell-free assay", "conditions": "0.5 µM", "endpoint": "remaining signal", "value": "11.2%"}
{"Structure (SMILES)": "O=C(NC[C@@H]1[C@H]2CN(C(=O)OCc3cc(C(F)(F)F)cc(C(F)(F)F)c3)C[C@@H]12)c1ccc2[nH]nnc2c1", "assay": "cell-free assay, competition with immobilised ligand", "conditions": "1 µM", "endpoint": "remaining binding", "value": "100%"}
{"Structure (SMILES)": "COc1cc2c(N3CCN(C(=O)Nc4ccc(OC(C)C)cc4)CC3)ncnc2cc1OCCCN1CCCCC1", "assay": "cell-free assay", "conditions": "0.5 µM", "endpoint": "remaining signal", "value": "97.3%"}
{"Structure (SMILES)": "CN(C)c1ncnc(-c2ccc3nc(Nc4cc(CN5CCN(C(=O)CC(F)(F)F)CC5)ccn4)[nH]c3c2)c1Cl", "assay": "cell-free assay, competition with immobilised ligand", "conditions": "1 µM", "endpoint": "remaining binding", "value": "99%"}
{"Structure (SMILES)": "COc1cc2ncnc(Nc3ccc(F)c(Cl)c3)c2cc1OCCCN1CCOCC1", "assay": "cell-free assay", "conditions": "0.5 µM", "endpoint": "remaining signal", "value": "24.2%"}
{"Structure (SMILES)": "Cn1c(=O)n(-c2ccc(C(C)(C)C#N)cc2)c2c3cc(-c4cnc5ccccc5c4)ccc3ncc21", "assay": "enzyme activity, inhibitor", "conditions": "10 µM", "endpoint": "remaining activity", "value": "117%"}
{"Structure (SMILES)": "CN(C)C(=O)Cn1cc(-c2nc([C@@](C)(c3ccc(-c4cnc(N)nc4)cc3)C3CC3)no2)cn1", "assay": "cell-free assay, competition with immobilised ligand", "conditions": "1 µM", "endpoint": "remaining binding", "value": "100%"}
{"Structure (SMILES)": "COc1cc(Nc2cnc(C#N)c(O[C@H](C)CN(C)C)n2)ncc1-c1cnn(C)c1", "assay": "enzyme activity, inhibitor, radiometric", "conditions": "1 µM", "endpoint": "remaining activity", "value": "101%"}
{"Structure (SMILES)": "COc1cc2ncnc(Nc3ccc(Oc4ccccc4)cc3C)c2cc1OC", "assay": "enzyme activity, inhibitor", "conditions": "1 µM", "endpoint": "inhibition", "value": "98%"}
{"Structure (SMILES)": "O=C(NCc1ncc(C(F)(F)F)cc1Cl)c1ccc2c(c1)C1(CCS(=O)(=O)CC1)[C@@H](C1CC1)N2S(=O)(=O)c1ccc(F)cc1", "assay": "cell-free assay, competition with immobilised ligand", "conditions": "1 µM", "endpoint": "remaining binding", "value": "72%"}
{"Structure (SMILES)": "CNC(=O)c1cc(Oc2ccc(NC(=O)Nc3ccc(Cl)c(C(F)(F)F)c3)cc2)ccn1", "assay": "enzyme activity, inhibitor", "conditions": "0.3 µM", "endpoint": "inhibition", "value": "-7%"}
{"Structure (SMILES)": "Cc1cc(C)c(-n2ccn3nc(-c4cccnc4)cc23)cc1NC(=O)c1cc(C#N)cc(S(F)(F)(F)(F)F)c1", "assay": "cell-free assay, competition with immobilised ligand", "conditions": "0.1 µM", "endpoint": "remaining binding", "value": "96.3%"}
{"Structure (SMILES)": "Cc1sc(C(=O)NC2COC2)cc1-n1cc(NC(=O)Nc2c(F)cccc2Cl)cn1", "assay": "enzyme activity, inhibitor", "conditions": "10 µM", "endpoint": "remaining activity", "value": "95%"}
